The text below walks through data of ChEMBL document CHEMBL1127414 (J Med Chem, 1994).

Converted amounts (≈) assume the structure as drawn.

One assay concerns Aspergillus fumigatus. As to the kind of experiment: Concentration required to inhibit growth of MF 4839 strain of Aspergillus fumigatus. The assay is classed as functional. The essentials:
(§1)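 Broth microdilution against a panel of clinically relevant fungal strains. Read-out was the minimum fungicidal concentration in μg/mL.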

A further assay has as its system Candida parapsilosis. The experiment in a line: Concentration required to inhibit growth of MY 1010 strain of Candida parapsilosis. It counts as functional. The conditions noted are these: Lodderomyces parapsilosis. The essentials:
as §1

Assay [1] deals with Candida albicans. The experiment in a line: Concentration required to inhibit growth of MY 1055 strain of Candida albicans. The assay is classed as functional. The essentials: as §1
In assay [2] the test system is Candida albicans. The experiment in a line: Concentration required to inhibit growth of MY 1750 strain of Candida albicans. The assay is classed as functional. The essentials: as §1
The subject of a further assay is Candida tropicalis. The experiment in a line: Concentration required to inhibit growth of MY 1012 strain of Candida tropicalis. The assay is classed as functional. The essentials: as §1
In assay [3] the test system is Cryptococcus neoformans. As to the kind of experiment: Concentration required to inhibit growth of MY 1051 strain of Cryptococcus neoformans. The assay is classed as functional. The procedure, abridged:
as §1

Assay [4] deals with Cryptococcus neoformans. As to the kind of experiment: Concentration required to inhibit growth of MY 2061 strain of Cryptococcus neoformans. The assay is classed as functional. The essentials:
as §1

In assay [5] the test system is HepG2. As to the kind of experiment: Concentration required to inhibit cholesterol synthesis in Hep G2 cells. It counts as functional, cell-based. Conditions: Homo sapiens; call rule not given here. The procedure, abridged: (§2)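 Hep G2 cells held 2 days in lipoprotein-depleted FBS to stimulate sterol synthesis, then given inhibitor in serum-free medium for 2 h. 15 μCi [5-3H]mevalonate (0.2 mCi/mmol) added for 1 h. Cells washed and saponified, and radioactivity counted by scintillation.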

Assay [6] deals with HepG2. The experiment in a line: Concentration required to inhibit cholesterol synthesis in Hep G2 cells relative to control (IC50 of L-694,599). The assay is classed as functional, Homo sapiens. The essentials:
as §2

In assay [7] the test system is Mus musculus. As to the kind of experiment: Tested for its ability to inhibit the incorporation of [5-3H]-mevalonolactone into cholesterol by in vivo mouse assay by peroral administration at a dose of 40 mg/kg. It counts as functional. Conditions: route oral. The essentials: (§3)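 Female Swiss Webster mice (~25 g), six per group, dosed po by gavage with inhibitor suspended in 5% emulphor. 30 min later, 0.5 μCi/mouse [5-3H]mevalonolactone in saline given sc. Livers removed 30 min after that and saponified in KOH/EtOH overnight at 55 °C, then petroleum-ether extracted. Nonsaponifiable dpm counted. Compounds first tested at a single dose (typically 12 or 24 mg/kg).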

Assay [8] deals with T1, Squalene synthase (Rattus norvegicus, UniProt Q02769).
T1 sequence (Q02769 whole entry): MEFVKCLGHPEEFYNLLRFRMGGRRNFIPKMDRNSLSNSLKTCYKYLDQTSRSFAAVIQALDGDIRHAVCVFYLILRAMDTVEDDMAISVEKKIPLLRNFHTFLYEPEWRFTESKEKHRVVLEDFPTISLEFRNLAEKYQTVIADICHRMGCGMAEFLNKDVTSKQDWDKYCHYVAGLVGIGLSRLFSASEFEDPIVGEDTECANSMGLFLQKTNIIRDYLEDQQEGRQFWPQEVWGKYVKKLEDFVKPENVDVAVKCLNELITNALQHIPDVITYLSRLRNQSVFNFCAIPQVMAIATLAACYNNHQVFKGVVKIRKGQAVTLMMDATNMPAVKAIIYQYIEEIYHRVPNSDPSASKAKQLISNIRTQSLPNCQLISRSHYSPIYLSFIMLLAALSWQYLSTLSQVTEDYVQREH
The experiment in a line: Tested for inhibition against squalene synthase enzyme in rat liver.

Assay [9] concerns the target T2, Squalene synthase (Rattus norvegicus) (UniProt Q02769).
T2 sequence (whole entry): T1 sequence (Q02769 whole entry)
The experiment in a line: concentration required to inhibit rat liver squalene synthase enzyme relative to control (L-694,599). The procedure, abridged:
(§4)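 Enzyme from rat liver. […] Inhibitors added in DMSO (0.3% final) as 3-fold serial dilutions, usually up to 30 ng/mL (about 40 nM). IC50 read from % inhibition vs log concentration.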

Assay [10] concerns squalene synthase (Saccharomyces cerevisiae). The experiment in a line: compound required to inhibit 50% activity of yeast squalene synthase enzyme relative to control (L-694,599).
In assay [11] the target is T1, Squalene synthase. The experiment in a line: Concentration required for inhibition of rat liver squalene synthase enzyme at 161 nM; NA = not active.
The next assay deals with Trichophyton benhamiae. The experiment in a line: Concentration required to inhibit growth of MF 4864 strain of Trichophyton mentagrophytes. The assay is classed as functional, Arthroderma benhamiae. The procedure, abridged: as §1
The subject of assay [12] is Mus musculus. As to the kind of experiment: Ability to inhibit the incorporation of [5-3H]-mevalonolactone into cholesterol by in vivo mouse assay by peroral administration at a dose of 24 mg/kg. The conditions noted are these: route oral. It counts as functional. The essentials: as §3
Assay [13] concerns Mus musculus. The experiment in a line: Tested for its ability to inhibit the incorporation of [5-3H]-mevalonolactone into cholesterol by in vivo mouse assay by peroral administration at a dose of 12 mg/kg. The assay is classed as functional. Conditions: route oral. The procedure, abridged:
as §3

The target of assay [14] is T2, Squalene synthase (Rattus norvegicus). As to the kind of experiment: Concentration required to inhibit rat liver squalene synthase enzyme relative to control (L-694,599). The essentials: as §4
Assay [15] deals with T1, Squalene synthase. The experiment in a line: Concentration required for inhibition of rat liver squalene synthase enzyme at 161 nM; Not active.

For `C=C(CCC12OC(C(=O)O)C(O)(C(=O)O)C(C(=O)O)(O1)[C@H](OC(=O)OCCCCCCCCCCCOc1ccccc1)[C@H]2O)[C@@H](OC(C)=O)[C@H](C)Cc1ccccc1` (stereo partly specified), the MFC is 0.15 µg/mL (≈ 0.181 µM) in the assay with Aspergillus fumigatus; 4 µg/mL (≈ 4.83 µM) against Candida parapsilosis; > 128 µg/mL against Candida albicans [1]; 0.5 µg/mL (≈ 0.603 µM) in the assay with Candida albicans [2]; 0.5 µg/mL (≈ 0.603 µM) in the assay on Candida tropicalis; 8 µg/mL (≈ 9.65 µM) against Cryptococcus neoformans [3]. This compound also returned an MFC against Cryptococcus neoformans [4] of 16 µg/mL (≈ 19.3 µM). In addition, the figures for the IC50 in the assay on HepG2 [5] and against Squalene synthase [8] were 2400 nM and 0.04 nM, respectively. Moreover, the Relative activity in the assay on HepG2 [6] is 3.46; in [9], 3; in assay [10], 6.07. Besides, in the assay on Mus musculus [7], the inhibition in vivo at 40 mg/kg stood at 12%.
As to `C=C(CCC12OC(C(=O)O)C(OCCCCCCCCCCCCCC)(C(=O)O)C(C(=O)O)(O1)[C@H](OCCCCCCCCCCCCCC)[C@H]2O)[C@@H](OC(C)=O)[C@H](C)Cc1ccccc1` (stereo partly specified), the IC50 result against Squalene synthase [11] is reported as “Not Active”.
Take `C=C(CCC12OC(C(=O)O)C(O)(C(=O)O)C(C(=O)O)(O1)[C@H](OCCCCCCCCCCCCCC)[C@H]2O)[C@@H](OC(C)=O)[C@H](C)Cc1ccccc1` (stereo partly specified): the IC50 was determined as 1500 nM in the assay on HepG2 [5] and 0.09 nM against Squalene synthase [8]. Also, the Relative activity with HepG2 [6] is 6; in assay [9] it was 1.26. Besides, the inhibition in vivo at 40 mg/kg with Mus musculus [7] came to 0%.
With `C=C(CCC12OC(C(=O)O)C(O)(C(=O)O)C(C(=O)O)(O1)[C@H](OCCCCCCCCCCCC)[C@H]2O)[C@@H](OC(C)=O)[C@H](C)Cc1ccccc1` (stereo partly specified), the MFC in the assay on Aspergillus fumigatus stood at 0.5 µg/mL (≈ 0.707 µM); against Candida parapsilosis, 8 µg/mL (≈ 11.3 µM); in the assay with Candida albicans [1] it was 4 µg/mL (≈ 5.66 µM); against Candida albicans [2], 32 µg/mL (≈ 45.3 µM); in the assay with Candida tropicalis, 64 µg/mL (≈ 90.5 µM); against Cryptococcus neoformans [3], 0.5 µg/mL (≈ 0.707 µM). Moreover, the results for the MFC with Cryptococcus neoformans [4] and against Trichophyton benhamiae were 0.12 µg/mL (≈ 0.17 µM) and 1 µg/mL (≈ 1.41 µM), respectively. Further, the IC50 was 1600 nM in the assay with HepG2 [5] and 0.12 nM against Squalene synthase [8]. For the same compound, the Relative activity in the assay on HepG2 [6] was 5.62; in assay [9] it was 2.5; in assay [10], 9.26. Further, the inhibition in vivo at 40 mg/kg in the assay with Mus musculus [7] worked out at 26%.
`C=C(CCC12OC(C(=O)O)C(O)(C(=O)O)C(C(=O)O)(O1)[C@H](OC(=O)NCCCCCCCCCC)[C@H]2O)[C@@H](OC(C)=O)[C@H](C)Cc1ccccc1` (stereo partly specified): the MFC against Aspergillus fumigatus was found to be 32 µg/mL (≈ 44.3 µM); against Candida parapsilosis, 8 µg/mL (≈ 11.1 µM); in the assay on Candida albicans [1], 8 µg/mL (≈ 11.1 µM); with Candida albicans [2], 4 µg/mL (≈ 5.54 µM); in the assay on Candida tropicalis, 16 µg/mL (≈ 22.2 µM); in the assay with Cryptococcus neoformans [3], 4 µg/mL (≈ 5.54 µM). In addition, the MFC in the assay with Cryptococcus neoformans [4] amounted to 0.5 µg/mL (≈ 0.693 µM); with Trichophyton benhamiae, 2 µg/mL (≈ 2.77 µM). This compound came in with an IC50 in the assay on HepG2 [5] of 3600 nM. For the same compound, the inhibition in vivo at 24 mg/kg in the assay with Mus musculus [12] is 4%.
For `CCCC(=O)O[C@@H]1[C@@H](O)C2(CCCCc3ccccc3)OC(C(=O)O)C(O)(C(=O)O)C1(C(=O)O)O2` (stereo partly specified), the inhibition in vivo at 12 mg/kg in the assay on Mus musculus [13] is 5%. Also, on Squalene synthase [8], the IC50 is > 3000 nM. Further, the Relative activity in assay [14] was 0.
Regarding `C=C(CCC12OC(C(=O)O)C(OCCC)(C(=O)O)C(C(=O)O)(O1)[C@H](OCCC)[C@H]2O)[C@@H](OC(C)=O)[C@H](C)Cc1ccccc1` (stereo partly specified), the IC50 entry at Squalene synthase [15] is “Not Active”.
Regarding `C=C(CCC12OC(C(=O)O)C(O)(C(=O)O)C(C(=O)O)(O1)[C@H](OCCCCCCCCCC)[C@H]2O)[C@@H](OC(C)=O)[C@H](C)Cc1ccccc1` (stereo partly specified), the IC50 with HepG2 [5] is 2200 nM; against Squalene synthase [8], 0.21 nM. Besides, the values for the Relative activity (in the assay on HepG2 [6]; in assay [9]) were 4.09 and 1.43, respectively. The inhibition in vivo at 40 mg/kg with Mus musculus [7] stood at 28%.
For `C=C(CCC12OC(C(=O)O)C(OCCC)(C(=O)O)C(C(=O)O)(O1)[C@H](O)[C@H]2O)[C@@H](OC(C)=O)[C@H](C)Cc1ccccc1` (stereo partly specified), the IC50 result against Squalene synthase [15] is reported as “Not Active”.
Take `CCCC(=O)O[C@@H]1[C@@H](O)C2(CCCC[C@H](C)Cc3ccccc3)OC(C(=O)O)C(O)(C(=O)O)C1(C(=O)O)O2` (stereo partly specified): the inhibition in vivo at 12 mg/kg with Mus musculus [13] was -3%. Moreover, the IC50 on Squalene synthase [8] turned out to be 110 nM. This compound also yielded a Relative activity in assay [14] of 0.0026.
